Laboratory results taken from ChEMBL document CHEMBL1151813, “Synthesis and cytotoxicity of bidesmosidic betulin and betulinic acid saponins” (J Nat Prod, 2009).

Tests used:
[1] = system: PC-3; assay: Cytotoxicity against human PC3 cells after 48 hrs; assay type: functional, cell-based; settings: PC-3, 48 h
Procedure, shortened: (§1)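 Cells grown in MEM (Earle's salts, L-glutamine) with 10% FBS, vitamins, amino acids, pyruvate, penicillin/streptomycin at 37 °C, 5% CO2. 5 × 10³ cells/well adhered 16 h, then increasing concentrations in DMSO (final 0.5% v/v) for 48 h. Resazurin fluorescence read at ex 530/em 590 nm; survival vs control wells after blank subtraction. Three experiments in triplicate; IC50 as mean ± standard deviation.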

[2] = system: MCF7; assay: Cytotoxicity against human MCF7 cells after 48 hrs; assay type: functional, cell-based; settings: MCF7, 48 h; procedure, shortened: as §1
[3] = Cytotoxicity against human WS1 cells after 48 hrs; assay type: cell-based; settings: WS1, 48 h
[4] = system: A549; assay: Cytotoxicity against human A549 cells after 48 hrs; assay type: functional, cell-based; settings: A549, 48 h; procedure, shortened: as §1
[5] = system: DLD-1; assay: Cytotoxicity against human DLD1 cells after 48 hrs; assay type: functional, cell-based; settings: DLD-1, 48 h; procedure, shortened: as §1

Structure (SMILES): C=C(C)[C@@H]1CC[C@]2(C(=O)O[C@@H]3O[C@H](CO)[C@@H](O)[C@H](O)[C@H]3O)CC[C@]3(C)[C@H](CC[C@@H]4[C@@]5(C)CC[C@H](O)C(C)(C)[C@@H]5CC[C@]43C)[C@@H]12
- IC50 [1]: > 100 µM
- IC50 [2]: > 100 µM
- IC50 [3]: > 100 µM
- IC50 [4]: > 100 µM
- IC50 [5]: > 100 µM

Structure (SMILES): C=C(C)[C@@H]1CC[C@]2(C(=O)O[C@@H]3O[C@@H](C)[C@H](O)[C@@H](O)[C@H]3O)CC[C@]3(C)[C@H](CC[C@@H]4[C@@]5(C)CC[C@H](O[C@@H]6O[C@@H](C)[C@H](O)[C@@H](O)[C@H]6O)C(C)(C)[C@@H]5CC[C@]43C)[C@@H]12
- IC50 [1]: 7.2 µM
- IC50 [2]: 6 µM
- IC50 [3]: 4.9 µM
- IC50 [4]: 7.2 µM
- IC50 [5]: 7.3 µM

Structure (SMILES): C=C(C)[C@@H]1CC[C@]2(CO)CC[C@]3(C)[C@H](CC[C@@H]4[C@@]5(C)CC[C@H](O)C(C)(C)[C@@H]5CC[C@]43C)[C@@H]12 [BETULIN]
- IC50 [1]: 17.9 µM
- IC50 [2]: 23.3 µM
- IC50 [3]: 3.6 µM
- IC50 [4]: 3.8 µM
- IC50 [5]: 6.6 µM

Structure (SMILES): C=C(C)[C@@H]1CC[C@]2(C(=O)O[C@@H]3O[C@H](CO)[C@@H](O)[C@H](O)[C@H]3O)CC[C@]3(C)[C@H](CC[C@@H]4[C@@]5(C)CC[C@H](O[C@@H]6OC[C@H](O)[C@H](O)[C@H]6O)C(C)(C)[C@@H]5CC[C@]43C)[C@@H]12
- IC50 [1]: 68 µM
- IC50 [2]: 23 µM
- IC50 [3]: 50 µM
- IC50 [4]: 76 µM
- IC50 [5]: 60 µM

Structure (SMILES): C=C(C)[C@@H]1CC[C@]2(CO[C@@H]3O[C@@H](C)[C@H](O)[C@@H](O)[C@H]3O)CC[C@]3(C)[C@H](CC[C@@H]4[C@@]5(C)CC[C@H](O[C@@H]6O[C@@H](C)[C@H](O)[C@@H](O)[C@H]6O)C(C)(C)[C@@H]5CC[C@]43C)[C@@H]12
- IC50 [1]: 1.8 µM
- IC50 [2]: 1.7 µM
- IC50 [3]: 1.3 µM
- IC50 [4]: 1.9 µM
- IC50 [5]: 1.9 µM

Structure (SMILES): C=C(C)[C@@H]1CC[C@]2(CO[C@@H]3O[C@H](CO)[C@@H](O)[C@H](O)[C@H]3O)CC[C@]3(C)[C@H](CC[C@@H]4[C@@]5(C)CC[C@H](O[C@@H]6O[C@H](CO)[C@@H](O)[C@H](O)[C@H]6O)C(C)(C)[C@@H]5CC[C@]43C)[C@@H]12
- IC50 [1]: > 100 µM
- IC50 [2]: 14.5 µM
- IC50 [3]: 20 µM
- IC50 [4]: > 100 µM
- IC50 [5]: 27 µM

Structure (SMILES): COc1cc([C@@H]2c3cc4c(cc3[C@@H](O[C@@H]3O[C@@H]5CO[C@@H](C)O[C@H]5[C@H](O)[C@H]3O)[C@H]3COC(=O)[C@H]23)OCO4)cc(OC)c1O [ETOPOSIDE]
- IC50 [1]: 1.7 µM
- IC50 [2]: 0.7 µM
- IC50 [3]: 34 µM
- IC50 [4]: 1.2 µM
- IC50 [5]: 27 µM

Structure (SMILES): C=C(C)[C@@H]1CC[C@]2(C(=O)O[C@@H]3O[C@H](CO)[C@@H](O)[C@H](O)[C@H]3O)CC[C@]3(C)[C@H](CC[C@@H]4[C@@]5(C)CC[C@H](O[C@@H]6O[C@H](CO)[C@@H](O)[C@H](O)[C@H]6O)C(C)(C)[C@@H]5CC[C@]43C)[C@@H]12
- IC50 [1]: 66 µM
- IC50 [2]: 20 µM
- IC50 [3]: 35 µM
- IC50 [4]: > 100 µM
- IC50 [5]: > 100 µM

Structure (SMILES): C=C(C)[C@@H]1CC[C@]2(C(=O)O[C@@H]3O[C@H](CO)[C@@H](O)[C@H](O)[C@H]3O)CC[C@]3(C)[C@H](CC[C@@H]4[C@@]5(C)CC[C@H](O[C@@H]6O[C@@H](C)[C@H](O)[C@@H](O)[C@H]6O)C(C)(C)[C@@H]5CC[C@]43C)[C@@H]12
- IC50 [1]: 11.2 µM
- IC50 [2]: 5.7 µM
- IC50 [3]: 9 µM
- IC50 [4]: 23 µM
- IC50 [5]: 11 µM

Structure (SMILES): C=C(C)[C@@H]1CC[C@]2(CO[C@@H]3O[C@H](CO)[C@@H](O)[C@H](O)[C@H]3O)CC[C@]3(C)[C@H](CC[C@@H]4[C@@]5(C)CC[C@H](O[C@@H]6O[C@@H](C)[C@H](O)[C@@H](O)[C@H]6O)C(C)(C)[C@@H]5CC[C@]43C)[C@@H]12
- IC50 [1]: 6.9 µM
- IC50 [2]: 9 µM
- IC50 [3]: 5.3 µM
- IC50 [4]: 16.8 µM
- IC50 [5]: 10.6 µM

Structure (SMILES): C=C(C)[C@@H]1CC[C@]2(CO[C@@H]3O[C@H](CO)[C@@H](O)[C@H](O)[C@H]3O)CC[C@]3(C)[C@H](CC[C@@H]4[C@@]5(C)CC[C@H](O)C(C)(C)[C@@H]5CC[C@]43C)[C@@H]12
- IC50 [1]: > 100 µM
- IC50 [2]: > 100 µM
- IC50 [3]: > 100 µM
- IC50 [4]: > 100 µM
- IC50 [5]: > 100 µM

Structure (SMILES): C=C(C)[C@@H]1CC[C@]2(CO[C@@H]3O[C@H](CO)[C@@H](O)[C@H](O)[C@H]3O)CC[C@]3(C)[C@H](CC[C@@H]4[C@@]5(C)CC[C@H](O[C@@H]6OC[C@H](O)[C@H](O)[C@H]6O)C(C)(C)[C@@H]5CC[C@]43C)[C@@H]12
- IC50 [1]: 5.3 µM
- IC50 [2]: 9.5 µM
- IC50 [3]: 4.5 µM
- IC50 [4]: > 100 µM
- IC50 [5]: 19 µM

Structure (SMILES): C=C(C)[C@@H]1CC[C@]2(C(=O)O)CC[C@]3(C)[C@H](CC[C@@H]4[C@@]5(C)CC[C@H](O)C(C)(C)[C@@H]5CC[C@]43C)[C@@H]12 [BETULINIC ACID]
- IC50 [1]: 40 µM
- IC50 [2]: 41 µM
- IC50 [3]: 12 µM
- IC50 [4]: 10.3 µM
- IC50 [5]: 15 µM
